Assay results from ChEMBL document CHEMBL4014338, “Discovery of Small Molecules as Multi-Toll-like Receptor Agonists with Proinflammatory and Anticancer Activities” (J Med Chem, 2017).

What was measured:
HeLa [1] = test: Cell cycle arrest in human HeLa cells assessed as accumulation at G0/G1 phase at 40 uM after 24 hrs by propidium iodide staining based flow cytometry (reference value: 52%); type: functional
Toll-like receptor 9 = target: T1, Toll-like receptor 9 (Homo sapiens, UniProt Q9NR96); test: Agonist activity at human TLR9 expressed in HEK293 cells assessed as induction of NF-kB activation-mediated SEAP production after 24 hrs by HTS assay; type: cell-based
T1 sequence (Q9NR96 whole entry): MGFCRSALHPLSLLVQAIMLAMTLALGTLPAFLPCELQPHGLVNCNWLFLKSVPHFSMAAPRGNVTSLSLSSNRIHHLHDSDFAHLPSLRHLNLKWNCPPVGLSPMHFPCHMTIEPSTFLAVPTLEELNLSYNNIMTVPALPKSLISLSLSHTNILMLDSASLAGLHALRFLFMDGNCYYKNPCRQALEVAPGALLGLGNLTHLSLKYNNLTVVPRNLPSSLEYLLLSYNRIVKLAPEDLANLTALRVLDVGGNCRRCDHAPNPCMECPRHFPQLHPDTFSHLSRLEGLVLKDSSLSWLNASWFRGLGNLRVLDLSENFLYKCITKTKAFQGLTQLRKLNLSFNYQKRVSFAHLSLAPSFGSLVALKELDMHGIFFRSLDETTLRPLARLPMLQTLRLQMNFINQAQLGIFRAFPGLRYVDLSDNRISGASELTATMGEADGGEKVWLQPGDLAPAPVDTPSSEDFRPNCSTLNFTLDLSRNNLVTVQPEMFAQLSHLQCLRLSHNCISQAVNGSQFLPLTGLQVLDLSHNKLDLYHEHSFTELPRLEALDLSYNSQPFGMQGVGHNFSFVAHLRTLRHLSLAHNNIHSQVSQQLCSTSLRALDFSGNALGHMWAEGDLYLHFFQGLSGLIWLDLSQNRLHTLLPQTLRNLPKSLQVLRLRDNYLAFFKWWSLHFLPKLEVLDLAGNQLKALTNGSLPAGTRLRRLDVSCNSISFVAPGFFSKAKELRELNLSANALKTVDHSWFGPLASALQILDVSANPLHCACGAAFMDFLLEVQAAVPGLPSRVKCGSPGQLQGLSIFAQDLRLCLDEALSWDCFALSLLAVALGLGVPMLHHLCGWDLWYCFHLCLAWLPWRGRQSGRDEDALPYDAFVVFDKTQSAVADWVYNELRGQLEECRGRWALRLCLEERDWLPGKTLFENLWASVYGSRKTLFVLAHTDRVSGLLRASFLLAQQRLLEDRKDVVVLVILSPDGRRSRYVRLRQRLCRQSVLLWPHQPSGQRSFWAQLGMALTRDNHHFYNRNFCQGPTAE
Outline: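 HEK293 cells stably expressing human TLR8 or TLR9 plus an NF-κB-inducible SEAP reporter, seeded at 5 × 10^4 cells/well for 24 h, then treated for 24 h. Supernatant incubated with QUANTI-Blue at 37 °C for 1 h and OD read at 620 nm. Positive controls were R848 (TLR8) and ODN2006 (TLR9). EC50 reported as mean ± SD.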

Toll-like receptor 3 = target: T2, Toll-like receptor 3 (Homo sapiens, UniProt O15455); test: Agonist activity at human TLR3 expressed in HEK293 cells assessed as induction of NF-kB activation-mediated SEAP production after 24 hrs by HTS assay; type: cell-based
T2 sequence (O15455 whole entry): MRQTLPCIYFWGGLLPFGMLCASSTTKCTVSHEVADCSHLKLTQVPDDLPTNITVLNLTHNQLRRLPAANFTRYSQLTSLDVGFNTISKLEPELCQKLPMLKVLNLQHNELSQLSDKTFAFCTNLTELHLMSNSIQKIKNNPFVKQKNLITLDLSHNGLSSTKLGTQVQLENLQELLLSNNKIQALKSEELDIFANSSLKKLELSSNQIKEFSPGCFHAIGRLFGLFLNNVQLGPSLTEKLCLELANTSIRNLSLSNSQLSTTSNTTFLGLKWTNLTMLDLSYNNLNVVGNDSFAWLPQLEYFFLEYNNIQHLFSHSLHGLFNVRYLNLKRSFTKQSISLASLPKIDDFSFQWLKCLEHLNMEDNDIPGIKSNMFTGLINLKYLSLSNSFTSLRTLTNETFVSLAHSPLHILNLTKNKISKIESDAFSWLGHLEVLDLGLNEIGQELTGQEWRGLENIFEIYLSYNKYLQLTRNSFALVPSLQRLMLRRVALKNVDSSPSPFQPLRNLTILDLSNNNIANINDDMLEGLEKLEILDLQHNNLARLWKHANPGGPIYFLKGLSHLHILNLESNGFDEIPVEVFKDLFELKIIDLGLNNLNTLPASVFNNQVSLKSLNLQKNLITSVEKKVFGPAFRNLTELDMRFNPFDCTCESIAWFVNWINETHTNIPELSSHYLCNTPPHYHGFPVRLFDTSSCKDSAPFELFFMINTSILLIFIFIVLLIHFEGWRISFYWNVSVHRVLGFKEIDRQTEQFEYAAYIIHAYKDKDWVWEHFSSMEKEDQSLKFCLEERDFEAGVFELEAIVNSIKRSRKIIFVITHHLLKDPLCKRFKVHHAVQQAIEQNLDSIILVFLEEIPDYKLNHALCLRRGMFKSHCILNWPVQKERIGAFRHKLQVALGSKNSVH
Outline: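 Stable HEK293 lines expressing a single hTLR plus a SEAP reporter, grown in DMEM/10% FBS with selective antibiotics. Seeded at 5 × 10^4 cells/well for 24 h at 37 °C, then treated 24 h. Supernatant mixed with QUANTI-Blue, 1 h at 37 °C, OD 620 nm. Cognate agonists: Pam3CSK4 (TLR2), poly I:C (TLR3), LPS (TLR4), FLA-BS (TLR5), R848 (TLR7). EC50 as mean ± SD.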

HeLa [2] = test: Antiproliferative activity against human HeLa cells after 24 hrs by WST1 assay; type: functional, cell-based
Outline: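 Cells seeded at 5 × 10^3/well and left 24 h, then given a concentration series for 24, 48 or 72 h. WST-1 reagent added and incubated at 37 °C for 30 min–2 h until color change; absorbance 450 nm. Growth inhibition = (1 − [sample − background]/[control − background]) × 100. IC50 mean ± SD, three cell preparations.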

O=[N+]([O-])c1ccc(COc2cc3c(cc2OCc2ccc([N+](=O)[O-])cc2)OC2(C=C3)CCOCC2)cc1
Activity (HeLa [1]): 40% | EC50 (Toll-like receptor 9): 5.66 µM | EC50 (Toll-like receptor 3): 4.8 µM | Activity (HeLa [2]): Dose-dependent effect | IC50 (HeLa [2]): 38.6 µM
